Legend:
MV4;11 = test: Cell growth inhibition, CellTiter-Glo; type: cell-based, human
MOLM-13 = test: Cell growth inhibition, CellTiter-Glo; type: cell-based
[1] = system: HOXA9 mRNA in MV4;11 cells; test: qRT-PCR gene expression in MV4; type: cell-based, human; conditions: 24h of treatment
How it was run: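 Total RNA from in vitro-grown cells isolated with RNeasy. cDNA made with a High-Capacity reverse transcription kit. TaqMan gene expression assays with gene-specific primers amplified HOXA9, MEIS1, ITGAM, GAPDH and HPRT1. Relative transcript levels calculated by the comparative Ct method.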

[2] = system: MV4;11 subcutaneous tumors; test: MV4; type: in vivo, mice; conditions: 100 mg/kg daily for 26 days, oral gavage; 157 mm^3 at the beginning of the treatment
How it was run: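 Female C.B-17 SCID mice (5–6 weeks) implanted sc in the right flank with 5×10^6 MV4;11 cells in 1:1 Matrigel. Randomized once tumors reached the target volume. Dosed once daily by oral gavage at 10 ml/kg; vehicle 0.5% MC (400cP) + 0.2% Tween 80 (w/w). Body weight recorded daily. Calipers three times weekly; volume = 0.5×W×W×L; mean ± SEM. Regrowth followed to day 45 after treatment start.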

COC(=O)N[C@H]1CCC[C@@H]1[C@](CN1CCC1)(c1cccc(F)c1)C1CCN(CC2(OC)CN(c3ccc(S(=O)(=O)C4CN(C(=O)/C=C/CN(C)C)C4)cc3)C2)CC1 [Compound 19, Methyl ((1S,2R)-2-(2-(azetidin-1-yl)-1-(1-((1-(4-((1-((E)-4-(dimethylamino)but-2-enoyl)-azetidin-3-yl)sulfonyl)phenyl)-3-methoxyazetidin-3-yl)methyl)piperidin-4-yl)-1-(3-fluorophenyl)ethyl)cyclopentyl)carbamate]
Fold more potent than compound 17 in inhibiting proliferation (MV4;11; MV4;11, ratio of IC50): 72 fold
Fold more potent than compound 17 in inhibiting proliferation (MOLM-13; MOLM-13, ratio of IC50): 9 fold

C=CC(=O)N1CC(S(=O)(=O)c2ccc(N3CC(CN4CCC([C@@](CN5CCC5)(c5cccc(F)c5)[C@H]5CCC[C@@H]5NC(=O)OC)CC4)(OC)C3)cc2)C1 [Compound 20, Methyl ((1S,2R)-2-(1-(1-((1-(4-((1-acryloylazetidin-3-yl)sulfonyl)phenyl)-3-methoxyazetidin-3-yl)methyl)piperidin-4-yl)-2-(azetidin-1-yl)-1-(3-fluorophenyl)ethyl)cyclopentyl)carbamate]
Fold less potent than compound 19 in inhibiting growth (MV4;11; MV4;11, ratio of IC50): 49 fold
Fold less potent than compound 19 in inhibiting growth (MOLM-13; MOLM-13, ratio of IC50): 8 fold

C=CC(=O)N1CCC[C@H](S(=O)(=O)c2ccc(N3CC(CN4CCC([C@@](CN5CCC5)(c5cccc(F)c5)[C@H]5CCC[C@@H]5NC(=O)OC)CC4)(OC)C3)cc2)C1 [Compound 22, Methyl ((1S,2R)-2-(1-(1-((1-(4-(((S)-1-acryloylpiperidin-3-yl)sulfonyl)phenyl)-3-methoxy-azetidin-3-yl)methyl)piperidin-4-yl)-2-(azetidin-1-yl)-1-(3-fluorophenyl)ethyl)-cyclopentyl)carbamate]
Times more potent than compound 21 (MV4;11; MV4;11): 2 times
Times more potent than compound 21 (MOLM-13; MOLM-13): 2 times

C=CC(=O)N1CCC[C@@H](S(=O)(=O)c2ccc(N3CC(CN4CCC([C@@](CN5CCC5)(c5cccc(F)c5)[C@H]5CCC[C@@H]5NC(=O)OC)CC4)(OC)C3)cc2)C1 [Compound 23, Methyl ((1S,2R)-2-(1-(1-((1-(4-(((R)-1-acryloylpiperidin-3-yl)sulfonyl)phenyl)-3-methoxy-azetidin-3-yl)methyl)piperidin-4-yl)-2-(azetidin-1-yl)-1-(3-fluorophenyl)ethyl)cyclopentyl)-carbamate]
Times more potent than compound 21 (MV4;11; MV4;11): 2 times
Times more potent than compound 21 (MOLM-13; MOLM-13): 2 times

C=CC(=O)N1C[C@@H]2C[C@H]1CN2S(=O)(=O)c1ccc(N2CC(CN3CCC([C@@](CN4CCC4)(c4cccc(F)c4)[C@H]4CCC[C@@H]4NC(=O)OC)CC3)(OC)C2)cc1 [Compound 24, Methyl ((1S,2R)-2-(1-(1-((1-(4-(((1S,4S)-5-acryloyl-2,5-diazabicyclo[2.2.1]heptan-2-yl)-sulfonyl)phenyl)-3-methoxyazetidin-3-yl)methyl)piperidin-4-yl)-2-(azetidin-1-yl)-1-(3-fluoro-phenyl)ethyl)cyclopentyl)carbamate]
Fold more potent than compound 20 (MV4;11; MV4;11): 8–10 fold
Fold more potent than stereoisomer compound 25 (MV4;11; MV4;11, ratio of IC50): 40 fold
Fold more potent than compound 20 (MOLM-13; MOLM-13): 8–10 fold
Fold more potent than stereoisomer compound 25 (MOLM-13; MOLM-13, ratio of IC50): 9 fold
Concentration as low as which HOXA9 gene expression is effectively modulated [1]: 10 nM
Average tumor volume on day 26 of the treatment [2]: 106 mm^3

CCC(=O)N1C[C@@H]2C[C@H]1CN2S(=O)(=O)c1ccc(N2CC(CN3CCC([C@@](CN4CCC4)(c4cccc(F)c4)[C@H]4CCC[C@@H]4NC(=O)OC)CC3)(OC)C2)cc1 [Compound 26, Methyl ((1S,2R)-2-(2-(azetidin-1-yl)-1-(3-fluorophenyl)-1-(1-((3-methoxy-1-(4-(((1S,4S)-5-propionyl-2,5-diazabicyclo[2.2.1]heptan-2-yl)sulfonyl)phenyl)azetidin-3-yl)methyl)piperidin-4-yl)ethyl)cyclopentyl)carbamate]
Times less potent than 24 in inhibition of cell growth (MV4;11; MV4;11): > 10 times
Times less potent than 24 in inhibition of cell growth (MOLM-13; MOLM-13): > 10 times

Reference: publication PMC8935478 (Journal of medicinal chemistry, 2021)
